# Calls of active or inactive are those of the source. The rule behind the calls is not given here.
# Legend:
# [1] = Inhibition of Escherichia coli HisG
# [2] = target: T1, ATP phosphoribosyltransferase (Mycobacterium tuberculosis) (UniProt P9WMN1); test: Inhibition of Mycobacterium tuberculosis HisG assessed as phosphoribosyl ATP production at 10 uM by spectrophotometry
# T1 sequence (whole entry): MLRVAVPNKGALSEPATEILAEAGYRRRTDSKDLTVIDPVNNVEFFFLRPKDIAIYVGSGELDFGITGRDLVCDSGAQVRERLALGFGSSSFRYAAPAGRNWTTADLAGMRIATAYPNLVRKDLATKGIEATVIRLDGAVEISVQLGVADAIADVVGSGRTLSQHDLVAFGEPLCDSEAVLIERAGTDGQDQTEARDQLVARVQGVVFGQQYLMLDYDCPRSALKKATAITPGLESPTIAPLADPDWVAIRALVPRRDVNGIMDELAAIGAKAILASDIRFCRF
# [3] = target: T1, ATP phosphoribosyltransferase (Mycobacterium tuberculosis); test: Inhibition of Mycobacterium tuberculosis HisG assessed as phosphoribosyl ATP production at 1 uM by spectrophotometry
# [4] = target: T2, ATP phosphoribosyltransferase (Mycobacterium tuberculosis, UniProt P9WMN1); test: Inhibition of Mycobacterium tuberculosis HisG assessed as phosphoribosyl ATP production by spectrophotometry
# T2 sequence (P9WMN1 whole entry): T1 sequence (whole entry)
# [5] = test system: Mycolicibacterium smegmatis; test: Antimycobacterial activity against Mycobacterium smegmatis ATCC 700084 at 12 ug/mL; format: functional, organism-based
# Outline: (§1)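 M. smegmatis ATCC 700084 pre-grown 2 days in 7H9 with 0.2% glucose and 0.05% Tween80, then plated on 7H10 agar (0.2% glycerol) containing compound at 1, 3, 6, 12 or 25 μg/ml. Plates were incubated 4 days at 37 °C and growth was judged by inspection. Controls were no-compound and DMSO plates, plus kanamycin 25 μg/ml.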
# [6] = test system: Mycolicibacterium smegmatis; test: Antimycobacterial activity against Mycobacterium smegmatis ATCC 700084 at 25 ug/mL; format: functional; outline: as §1
SMILES,inhibition [2] [%],IC50 [4] [µM],further results
"O=[N+]([O-])c1ccc(O)c([N+](=O)[O-])c1 [2,4-DINITROPHENOL]",,,Ki [1]: 50 µM
O=C(CC(NC(=O)c1ccccc1)c1ccccc1)Nc1nc2ccc([N+](=O)[O-])cc2s1 (configuration not stated),71,6,inhibition [3]: 35%; Ki [4]: 2 µM
Oc1c(Cl)c(Cl)c(Cl)c(Cl)c1Cl [PENTACHLOROPHENOL],,,Ki [1]: 50 µM
Nc1nc(SCc2ccccc2)c(N)c(SCc2ccccc2)n1,48,,
O=c1oc2ccccc2c(O)c1Cc1c(O)c2ccccc2oc1=O [DICUMAROL],,,Ki [1]: 50 µM
COc1ccc(COC(=O)C2=C(C)NC3=C(C(=O)CC(c4cccs4)C3)C2c2cccs2)cc1 (configuration not stated),50,10,
O=[N+]([O-])c1ccc(Nc2cc(Nc3cccc(O)c3)c3nonc3c2[N+](=O)[O-])c(O)c1,46,11.9,Activity [5]: Active; inhibition at 25 µg/mL [6]: 100%
CCOC(=O)C(=O)Nc1nc2ccc([N+](=O)[O-])cc2s1,39,13.9,
Cc1cc(/N=N/c2ccc(S(=O)(=O)O)cc2)c(N)c(/N=N/c2ccc(S(=O)(=O)O)cc2)c1N,45,,
CN(CC(=O)O)c1nc2cc([N+](=O)[O-])ccc2s1,15,,
O=C(NNC(=O)c1cc([N+](=O)[O-])cc([N+](=O)[O-])c1Br)Nc1ccccc1,71,5.5,
O=[N+]([O-])c1ccc2c(/N=N/c3ccc4ccccc4c3O)c(O)cc(S(=O)(=O)O)c2c1,50,10,
COc1cc(C2C(C(=O)c3ccc(Cl)cc3)=C(O)C(=O)N2Cc2cccnc2)cc(OC)c1OC (configuration not stated),20,,
O=C(CSc1nnc(-c2ccccc2)c(-c2ccccc2)n1)Cc1nccs1,76,4,inhibition [3]: 40%; Ki [4]: 2 µM

# — ChEMBL document CHEMBL1140096, “Discovery of novel nitrobenzothiazole inhibitors for Mycobacterium tuberculosis ATP phosphoribosyl transferase (HisG) through virtual screening” (J Med Chem, 2008)
